For assay [1], the target named is Histone deacetylase (HDAC1 and HDAC2) (Homo sapiens) (UniProt Q13547+Q92769). Nature of the assay: Inhibition of HDAC1/2 in human HeLa cells using Boc-Lys (acetyl)-AMC as substrate at 10 uM incubated for 2 hrs prior to substrate addition measured after 30 mins by fluorescence assay relative to control. The class given is cell-based. The method, boiled down:
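HeLa nuclear extract (mainly HDAC1 and HDAC2) as enzyme source in 15 mM Tris–HCl pH 8.0 at 37 °C. Enzyme added to compound solutions, then Boc-Lys(acetyl)-AMC substrate and a further 30 min incubation. Developer containing trypsin and TSA added; fluorescence read 20 min later at 390/460 nm. Single-concentration % inhibition, mean of three experiments.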

Assay [2] concerns the target T1, Aminopeptidase N (Sus scrofa) (UniProt P15145).
T1 sequence (whole entry): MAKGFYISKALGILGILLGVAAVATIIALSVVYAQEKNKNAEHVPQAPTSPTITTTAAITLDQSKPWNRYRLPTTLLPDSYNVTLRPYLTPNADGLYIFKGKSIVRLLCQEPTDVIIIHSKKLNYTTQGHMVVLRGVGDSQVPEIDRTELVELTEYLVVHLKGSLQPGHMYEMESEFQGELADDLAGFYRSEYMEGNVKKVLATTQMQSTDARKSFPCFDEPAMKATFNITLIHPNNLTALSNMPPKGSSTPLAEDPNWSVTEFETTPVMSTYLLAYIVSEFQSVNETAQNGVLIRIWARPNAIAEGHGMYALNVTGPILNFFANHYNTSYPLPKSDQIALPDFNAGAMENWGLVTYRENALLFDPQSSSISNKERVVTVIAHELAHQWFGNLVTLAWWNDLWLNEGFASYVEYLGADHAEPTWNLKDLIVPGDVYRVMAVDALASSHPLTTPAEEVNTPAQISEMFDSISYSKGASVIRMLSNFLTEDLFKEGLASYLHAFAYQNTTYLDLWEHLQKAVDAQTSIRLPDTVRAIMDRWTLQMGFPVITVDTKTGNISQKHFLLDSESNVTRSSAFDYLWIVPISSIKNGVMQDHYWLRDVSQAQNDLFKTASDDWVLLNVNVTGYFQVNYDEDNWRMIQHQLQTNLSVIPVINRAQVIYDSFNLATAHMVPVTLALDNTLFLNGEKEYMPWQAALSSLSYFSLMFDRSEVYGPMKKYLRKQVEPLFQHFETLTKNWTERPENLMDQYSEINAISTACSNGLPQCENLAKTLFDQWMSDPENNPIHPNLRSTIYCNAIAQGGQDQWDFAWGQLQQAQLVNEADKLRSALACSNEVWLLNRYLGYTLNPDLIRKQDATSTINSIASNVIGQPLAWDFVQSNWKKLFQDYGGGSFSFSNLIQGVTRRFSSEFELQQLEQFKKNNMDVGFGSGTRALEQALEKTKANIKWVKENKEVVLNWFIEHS
Description: Inhibition of porcine kidney microsomal APN using L-Leu-para-nitroanilide as substrate at 10 uM incubated for 2 hrs prior to substrate addition measured after 30 mins by plate reader analysis relative to control. In short, it runs like this:
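Porcine kidney microsomal aminopeptidase and inhibitors in 50 mM PBS pH 7.2, preincubated 2 h at 37 °C. L-Leu-p-nitroanilide substrate then added and incubated 30 min at 37 °C. Hydrolysis followed as absorbance change at 405 nm. Single-concentration % inhibition, mean of three experiments.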

The target in assay [3] is T2, Matrix metalloproteinase-9 (Homo sapiens, UniProt P14780). Description: Inhibition of human full length MMP9 using Mca-Pro-Leu-Gly-Leu-Dap(Dnp)-Ala-Arg-NH2 as substrate at 10 uM incubated for 2 hrs prior to testing measured for 15 mins by fluorometric analysis relative to control. In short, it runs like this:
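MMP9 (3 nM) preincubated 2 h with inhibitor. Substrate hydrolysis was then followed for 15 min, ex 328/em 393 nm, in 50 mM HEPES pH 7.5, 150 mM NaCl, 5 mM CaCl2, 0.01% Brij-35 and 1% DMSO. Single-concentration screen gave % inhibition. […] Both were means of three experiments.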

The target in assay [4] is T2, Matrix metalloproteinase-9. Nature of the assay: Inhibition of human full length MMP9 using Mca-Pro-Leu-Gly-Leu-Dap(Dnp)-Ala-Arg-NH2 as substrate incubated for 2 hrs prior to testing measured for 15 mins by fluorometric analysis.
The target in assay [5] is 72 kDa type IV collagenase (Homo sapiens, UniProt P08253). Description: Inhibition of human full length MMP2 using Mca-Pro-Leu-Gly-Leu-Dap(Dnp)-Ala-Arg-NH2 as substrate incubated for 2 hrs prior to testing measured for 15 mins by fluorometric analysis.
Chain of 72 kDa type IV collagenase (P08253 whole entry): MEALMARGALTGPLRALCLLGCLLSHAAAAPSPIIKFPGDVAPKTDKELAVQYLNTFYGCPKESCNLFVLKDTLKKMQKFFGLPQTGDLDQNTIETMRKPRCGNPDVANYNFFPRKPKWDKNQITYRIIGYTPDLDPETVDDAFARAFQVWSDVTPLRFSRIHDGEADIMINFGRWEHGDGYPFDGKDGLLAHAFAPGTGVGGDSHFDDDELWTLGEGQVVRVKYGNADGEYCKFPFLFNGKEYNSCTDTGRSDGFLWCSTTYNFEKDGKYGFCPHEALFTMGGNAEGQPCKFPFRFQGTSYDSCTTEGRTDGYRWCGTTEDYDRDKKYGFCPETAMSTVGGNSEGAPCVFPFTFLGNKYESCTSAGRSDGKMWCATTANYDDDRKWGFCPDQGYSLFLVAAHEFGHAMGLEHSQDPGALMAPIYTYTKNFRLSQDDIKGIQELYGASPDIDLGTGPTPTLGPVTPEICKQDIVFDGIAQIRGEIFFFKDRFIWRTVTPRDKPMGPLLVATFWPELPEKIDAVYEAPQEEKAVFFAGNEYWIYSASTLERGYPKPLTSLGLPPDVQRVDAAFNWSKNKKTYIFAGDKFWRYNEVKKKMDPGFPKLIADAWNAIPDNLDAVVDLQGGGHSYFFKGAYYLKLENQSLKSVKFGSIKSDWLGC

One may read the inhibition as the change of the read-out against control, counted positive when it falls. As a reminder, the IC50 is the concentration at which inhibition is half-maximal. High values mean a need for much substance, low ones inhibition by little substance.

The structures appear in SMILES notation. Activity calls are given as the source filed them. The rule behind the calls is not given here.

T2 sequence (P14780 whole entry): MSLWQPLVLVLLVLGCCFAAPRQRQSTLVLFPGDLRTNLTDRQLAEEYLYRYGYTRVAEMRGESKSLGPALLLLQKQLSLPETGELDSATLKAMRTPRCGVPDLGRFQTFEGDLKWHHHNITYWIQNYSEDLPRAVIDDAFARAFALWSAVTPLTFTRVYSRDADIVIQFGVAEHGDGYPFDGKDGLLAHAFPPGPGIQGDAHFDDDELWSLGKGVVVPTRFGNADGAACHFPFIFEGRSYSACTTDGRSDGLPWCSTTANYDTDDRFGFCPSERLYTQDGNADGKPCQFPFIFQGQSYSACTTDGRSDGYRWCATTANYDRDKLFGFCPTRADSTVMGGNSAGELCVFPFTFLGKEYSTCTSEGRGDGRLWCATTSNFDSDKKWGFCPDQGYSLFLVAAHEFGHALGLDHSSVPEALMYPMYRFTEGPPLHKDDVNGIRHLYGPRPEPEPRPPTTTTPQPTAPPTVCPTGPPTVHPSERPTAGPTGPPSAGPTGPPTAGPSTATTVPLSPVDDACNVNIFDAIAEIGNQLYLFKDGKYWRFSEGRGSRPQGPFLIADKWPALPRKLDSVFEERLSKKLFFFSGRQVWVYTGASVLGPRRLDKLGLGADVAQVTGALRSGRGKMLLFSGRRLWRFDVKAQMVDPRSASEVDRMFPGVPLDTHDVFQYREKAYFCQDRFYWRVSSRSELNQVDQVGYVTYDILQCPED
Chain of Histone deacetylase (HDAC1 and HDAC2) (Homo sapiens) (Q13547 whole entry, looked up): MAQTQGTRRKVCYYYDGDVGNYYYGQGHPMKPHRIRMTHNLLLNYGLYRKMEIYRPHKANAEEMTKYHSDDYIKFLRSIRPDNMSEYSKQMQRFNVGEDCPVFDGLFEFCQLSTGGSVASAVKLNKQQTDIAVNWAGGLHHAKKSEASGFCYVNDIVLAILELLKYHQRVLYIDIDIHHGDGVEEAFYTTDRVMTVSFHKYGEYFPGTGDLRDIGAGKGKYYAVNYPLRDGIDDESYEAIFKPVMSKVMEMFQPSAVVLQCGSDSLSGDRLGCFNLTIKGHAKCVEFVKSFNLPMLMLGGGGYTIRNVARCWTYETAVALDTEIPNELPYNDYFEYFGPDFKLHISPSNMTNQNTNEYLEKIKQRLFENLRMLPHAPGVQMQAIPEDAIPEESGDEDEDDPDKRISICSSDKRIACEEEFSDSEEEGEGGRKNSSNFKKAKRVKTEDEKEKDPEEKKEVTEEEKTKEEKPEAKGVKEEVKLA
Chain of Histone deacetylase (HDAC1 and HDAC2) (Homo sapiens) (Q92769 whole entry, looked up): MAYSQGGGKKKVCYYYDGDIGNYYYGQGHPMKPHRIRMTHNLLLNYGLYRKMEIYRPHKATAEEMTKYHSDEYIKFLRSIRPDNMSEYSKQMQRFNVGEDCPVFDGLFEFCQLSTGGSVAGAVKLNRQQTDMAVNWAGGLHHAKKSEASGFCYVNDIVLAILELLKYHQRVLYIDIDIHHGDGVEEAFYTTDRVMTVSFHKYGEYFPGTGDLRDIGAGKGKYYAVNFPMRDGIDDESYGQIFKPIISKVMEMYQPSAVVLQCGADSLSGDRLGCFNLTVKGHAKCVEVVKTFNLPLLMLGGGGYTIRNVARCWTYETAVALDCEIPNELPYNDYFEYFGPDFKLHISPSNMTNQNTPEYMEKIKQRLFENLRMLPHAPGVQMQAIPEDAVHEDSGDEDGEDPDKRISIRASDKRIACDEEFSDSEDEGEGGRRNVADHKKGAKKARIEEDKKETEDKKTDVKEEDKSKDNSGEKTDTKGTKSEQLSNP

Take `Nc1ccc(Oc2ccc(S(=O)(=O)C[C@@H]3CS3)cc2)cc1`: the inhibition entry in assay [1] and in assay [2] was “inactive” throughout. This compound displayed an inhibition in assay [3] of 98.3%.
`CC(=O)Nc1ccc(Oc2ccc(S(=O)(=O)CC3CS3)cc2)cc1` (racemic): the inhibition entry in assay [1] and in assay [2] was “inactive” throughout. The same compound displayed an inhibition in assay [3] of 97.2%.
On to `CC(=O)Nc1ccc(Oc2ccc([S+]([O-])C[C@@H]3CS3)cc2)cc1` (single isomer, unassigned), for which the inhibition result in assay [1] and in assay [2] was “inactive” each time. Further, the inhibition in assay [3] came out at 3.4%.
On to `Nc1ccc(Oc2ccc(S(=O)(=O)C[C@H]3CS3)cc2)cc1`, for which the inhibition result in assay [1] and in assay [2] was “inactive” throughout. Besides, in assay [3], the inhibition was 97.4%.
Take `CC(=O)Nc1ccc(Oc2ccc([S@@+]([O-])C[C@H]3CS3)cc2)cc1`: the inhibition result in assay [1] and in assay [2] was “inactive” in each case. Further, in assay [3], the inhibition was 34.4%.
As for `CC(=O)Nc1ccc(Oc2ccc(S(=O)(=O)C[C@@H]3CS3)cc2)cc1`, the inhibition result in assay [1] and in assay [2] was “inactive” each time. The inhibition in assay [3] was found to be 91.1%.
For the compound `CC(=O)Nc1ccc(Oc2ccc([S@@+]([O-])C[C@@H]3CS3)cc2)cc1`, the inhibition result in assay [1] and in assay [2] was “inactive” each time. This compound showed an inhibition in assay [3] of 23.7%.
For `COc1ccc(S(=O)(=O)N(CC(=O)NO)CC(C)C)cc1`, the IC50 amounted to 5.9 nM in assay [4] and 2 nM in assay [5]. For the same compound, the inhibition in assay [3] stood at 100%.
On to `Nc1ccc(Oc2ccc(S(=O)(=O)CC3CS3)cc2)cc1` (racemic), for which the inhibition result in assay [1] and in assay [2] was “inactive” each time. Further, the inhibition in assay [3] was determined as 96.7%.
Regarding `CC(=O)Nc1ccc(Oc2ccc([S+]([O-])C[C@H]3CS3)cc2)cc1` (single isomer, unassigned), the inhibition entry in assay [1] and in assay [2] was “inactive” each time. In assay [3], this compound showed an inhibition of 24.8%.
As for `CC(=O)Nc1ccc(Oc2ccc(S(=O)(=O)C[C@H]3CS3)cc2)cc1`, the inhibition result in assay [1] and in assay [2] was “inactive” each time. Also, the inhibition in assay [3] came out at 96.2%.

These data come from ChEMBL document CHEMBL3616458, “Synthesis of chiral ND-322, ND-364 and ND-364 derivatives as selective inhibitors of human gelatinase” (Bioorg Med Chem, 2015).
